According to PMC6279241 (Science signaling, 2018):

Key:
92.1 cells = assay: Block of FR-elicited re-differentiation; type: cell-based, human; settings: 92.1, 7 days GSK503 and 3 days FR
PRC2 (Ezh1/2) = assay: Histone H3; type: cell-based, human; settings: 92.1, 7 days GSK503, immunoblot
Outline: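 92.1 cells were treated with GSK503 for 7 days, and histones were isolated with a purification kit. Samples ran on 15% SDS-PAGE, were blotted to PVDF, blocked in 5% milk/TBST, and detected with IRDye-coupled secondary antibodies. H3K27me3 densitometry was normalized to total H3 and compared with DMSO control. Three independent experiments.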

Cc1cc(C)c(CNC(=O)c2cc(-c3ccc(N4CCN(C)CC4)nc3)cc3c2c(C)cn3C(C)C)c(=O)[nH]1 [GSK503]
Ability of FR to re-differentiate cells (morphology and pigmentation) (92.1 cells): blocked | Histone H3(Lys27) trimethylation (PRC2 (Ezh1/2)): reduced
